Assay [1] can be described thus: Binding affinity towards Opioid receptor delta 1 from guinea pig brain using [3H]naltrindole as radioligand.
For assay [2], the target named is Kappa-type opioid receptor (Cavia porcellus) (UniProt P41144). As to the kind of experiment: Ratio of binding affinity of Opioid receptor kappa 1 to Opioid receptor mu 1 to Opioid receptor delta 1; kappa:mu:delta = 15:18:1.
The target is the same in assay [3]. Put plainly: Ratio of binding affinity of Opioid receptor kappa 1 to Opioid receptor mu 1 to Opioid receptor delta 1; kappa:mu:delta = 12:38:1.
Assay [4] shares this target. As to the kind of experiment: Ratio of binding affinity of Opioid receptor kappa 1 to Opioid receptor mu 1 to Opioid receptor delta 1; kappa:mu:delta = 13:10:1.
Assay [5] has the same target. Put plainly: Ratio of binding affinity of Opioid receptor kappa 1 to Opioid receptor mu 1 to Opioid receptor delta 1; kappa:mu:delta = 45:12:1.
Assay [6] deals with Kappa-type opioid receptor (Cavia porcellus, UniProt P41144). As to the kind of experiment: Binding affinity towards Opioid receptor kappa 1 from guinea pig brain using [3H]U-69593 as radioligand. An outline of the steps:
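Uses 1 nM [3H]U69,593 with guinea pig brain membrane protein (500 µg), 12 concentrations, 50 mM Tris-HCl pH 7.5, 60 min at 25 °C. Nonspecific binding with 10 µM naloxone. Filters pre-soaked in 0.1% polyethylenimine; bound label counted.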

The target of assay [7] is Mu-type opioid receptor (Cavia porcellus, UniProt P97266). As to the kind of experiment: Binding affinity towards Opioid receptor mu 1 from guinea pig brain using [3H]DAMGO as radioligand.
Chain of Mu-type opioid receptor (Cavia porcellus, UniProt P97266) (P97266 whole entry): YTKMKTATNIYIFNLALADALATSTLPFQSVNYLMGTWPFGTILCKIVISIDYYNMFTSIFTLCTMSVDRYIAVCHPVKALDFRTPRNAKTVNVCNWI
Assay [8] concerns the target Kappa-type opioid receptor (Cavia porcellus) (UniProt P41144). As to the kind of experiment: Ratio of binding affinity of Opioid receptor kappa 1 to Opioid receptor mu 1 to Opioid receptor delta 1; kappa:mu:delta = 4:3:1.
The target is the same in assay [9]. Put plainly: Ratio of binding affinity of Opioid receptor kappa 1 to Opioid receptor mu 1 to Opioid receptor delta 1; kappa:mu:delta = 5:3:1.
Assay [10] has as its target Mu-type opioid receptor (Homo sapiens, UniProt P35372). Put plainly: Incorporation of [35S]GTP-gamma-S, into CHO membranes expressing human Opioid receptor mu 1. Format: functional. Background: GTPγS resists hydrolysis and so accumulates on activated G proteins.
Assay [11] has as its target Kappa-type opioid receptor (Cavia porcellus) (UniProt P41144). As to the kind of experiment: Ratio of binding affinity of Opioid receptor kappa 1 to Opioid receptor mu 1 to Opioid receptor delta 1; kappa:mu:delta = 7:3:1.
In assay [12] the target is Kappa-type opioid receptor (Homo sapiens, UniProt P41145). As to the kind of experiment: Incorporation of [35S]GTP-gamma-S, into CHO membranes expressing human Opioid receptor kappa 1. The assay is classed as functional.
Chain of Kappa-type opioid receptor (Homo sapiens, UniProt P41145) (P41145 whole entry): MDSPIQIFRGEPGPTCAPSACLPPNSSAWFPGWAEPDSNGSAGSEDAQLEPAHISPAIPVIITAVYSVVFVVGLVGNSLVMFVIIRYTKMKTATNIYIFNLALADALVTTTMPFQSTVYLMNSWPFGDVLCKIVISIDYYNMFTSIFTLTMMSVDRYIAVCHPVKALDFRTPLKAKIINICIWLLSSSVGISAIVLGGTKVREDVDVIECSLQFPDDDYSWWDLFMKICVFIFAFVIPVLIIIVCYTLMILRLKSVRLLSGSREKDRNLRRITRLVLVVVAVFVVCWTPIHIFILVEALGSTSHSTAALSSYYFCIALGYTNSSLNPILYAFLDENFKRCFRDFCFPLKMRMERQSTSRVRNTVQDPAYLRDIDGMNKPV
For assay [13], the target named is Kappa-type opioid receptor (Cavia porcellus) (UniProt P41144). Put plainly: Ratio of binding affinity of Opioid receptor kappa 1 to Opioid receptor mu 1 to Opioid receptor delta 1; kappa:mu:delta = 9:1:1.
The target is the same in assay [14]. Put plainly: Ratio of binding affinity of Opioid receptor kappa 1 to Opioid receptor mu 1 to Opioid receptor delta 1; kappa:mu:delta = 26:81:1.
Assay [15] has the same target. Put plainly: Ratio of binding affinity of Opioid receptor kappa 1 to Opioid receptor mu 1 to Opioid receptor delta 1; kappa:mu:delta = 10:9:1.
Assay [16] has the same target. As to the kind of experiment: Ratio of binding affinity of Opioid receptor kappa 1 to Opioid receptor mu 1 to Opioid receptor delta 1; kappa:mu:delta = 36:14:1.
For assay [17] the target is unchanged. Put plainly: Ratio of binding affinity of Opioid receptor kappa 1 to Opioid receptor mu 1 to Opioid receptor delta 1; kappa:mu:delta = 12:4:1.

One may read the Ki as a dissociation constant, usually derived from enzyme kinetics or from competition with a known ligand. For orientation: Emax means the size of the effect at its maximum, as opposed to the concentration needed.

Chain of Kappa-type opioid receptor (Cavia porcellus) (P41144 whole entry): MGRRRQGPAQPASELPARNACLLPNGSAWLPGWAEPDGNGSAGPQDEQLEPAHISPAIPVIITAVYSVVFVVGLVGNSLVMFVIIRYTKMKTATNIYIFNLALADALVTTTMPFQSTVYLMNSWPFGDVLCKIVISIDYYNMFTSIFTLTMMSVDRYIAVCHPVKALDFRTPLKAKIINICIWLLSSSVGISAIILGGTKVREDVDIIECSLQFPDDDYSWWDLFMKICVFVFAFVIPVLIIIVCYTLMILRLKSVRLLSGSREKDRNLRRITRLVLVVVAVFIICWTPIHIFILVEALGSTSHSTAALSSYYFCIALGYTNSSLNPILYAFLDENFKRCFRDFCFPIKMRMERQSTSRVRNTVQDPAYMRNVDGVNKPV
Chain of Kappa-type opioid receptor (Cavia porcellus, UniProt P41144) (P41144 whole entry): as above
Chain of Mu-type opioid receptor (Homo sapiens, UniProt P35372) (P35372 whole entry): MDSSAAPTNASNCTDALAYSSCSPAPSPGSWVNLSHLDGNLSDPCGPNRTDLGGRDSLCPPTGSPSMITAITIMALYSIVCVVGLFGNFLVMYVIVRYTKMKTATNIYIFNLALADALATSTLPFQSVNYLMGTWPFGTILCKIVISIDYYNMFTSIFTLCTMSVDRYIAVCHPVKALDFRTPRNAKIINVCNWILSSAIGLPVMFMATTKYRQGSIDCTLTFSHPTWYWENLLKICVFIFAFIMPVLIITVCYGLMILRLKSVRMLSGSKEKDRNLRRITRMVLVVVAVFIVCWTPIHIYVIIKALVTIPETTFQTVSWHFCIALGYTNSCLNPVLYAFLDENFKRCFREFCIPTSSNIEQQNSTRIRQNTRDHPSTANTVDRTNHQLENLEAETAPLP

The compound `C[C@H]1C2Cc3ccc(NCCc4ccccc4)cc3[C@@]1(C)CCN2CC1CC1` had a Ki in assay [1] of 160 nM. The Ratio in assay [2] came to 15.

In the case of `C[C@H]1C2Cc3ccc(NCc4ccccc4)cc3[C@@]1(C)CCN2CC1CC1` (stereo in doubt; 25), the Ratio in [3] stood at 12.

`C[C@H]1C2Cc3ccc(N(C)Cc4ccccc4)cc3[C@@]1(C)CCN2CC1CC1` showed a Ki in [1] of 570 nM. In [4], the Ratio worked out at 13.

Turning to `COc1ccccc1Nc1ccc2c(c1)[C@@]1(C)CCN(CC3CC3)C(C2)[C@@H]1C`, the Ratio in assay [5] amounted to 45. Moreover, the values for the inhibition constant (Ki) in assay [6] and in assay [7] were 2.2 nM and 8.5 nM, respectively.

For `C[C@H]1C2Cc3ccc(Nc4ccc(C(C)(C)C)cc4)cc3[C@@]1(C)CCN2CC1CC1`, the Ki in assay [6] worked out at 14 nM; in assay [7] it was 18 nM. Also, the Ratio in [8] was 4.

For the compound `C[C@H]1C2Cc3ccc(Nc4ccc(Cl)c(Cl)c4)cc3[C@@]1(C)CCN2CC1CC1`, the Ki in [6] was found to be 5.7 nM; in assay [7], 8.4 nM. Also, the Ratio in assay [9] was determined as 5.

For `CC[C@@]12CCN(CC3CC3)C(C(=O)c3ccc(N)cc31)[C@@H]2C` (single isomer, unassigned; (-)), the maximal response (Emax) in [10] amounted to 10%; in assay [12], 110%. For the same compound, the Ratio in assay [11] amounted to 7.

Take `C[C@H]1C2Cc3ccc(Nc4ccc(N(C)C)cc4)cc3[C@@]1(C)CCN2CC1CC1`: the Ratio in [13] was 9. The Ki in [6] was 8.8 nM; in [7] it was 70 nM.

On to `C[C@H]1C2Cc3ccc(NCc4ccccc4)cc3[C@@]1(C)CCN2CC1CC1` (single isomer, unassigned; (-)), for which, in assay [14], the Ratio was 26.

For `C[C@H]1C2Cc3ccc(Nc4ccc(Cl)cc4)cc3[C@@]1(C)CCN2CC1CC1`, the inhibitory constant (Ki) in assay [6] was 2.5 nM; in assay [7], 3 nM. In assay [15], the Ratio amounted to 10.

As for `C[C@H]1C2Cc3cc4cc[nH]c4cc3[C@@]1(C)CCN2CC1CC1`, the inhibition constant Ki worked out at 7 nM in assay [6] and 18 nM in [7]. The Ratio in assay [16] is 36.

Take `C[C@H]1C2Cc3ccc(N4CCCCC4)cc3[C@@]1(C)CCN2CC1CC1`: the Ratio in [17] is 12. The inhibition constant Ki in assay [7] stood at 95 nM; in assay [1], 3600 nM.

The values are drawn from ChEMBL document CHEMBL1145777 (J Med Chem, 2003).
